This note sets out measurements from ChEMBL document CHEMBL6109036, “Azo derivatives of monoterpenes as anti-Helicobacter pylori agents: from synthesis to structure-based target investigation” (RSC Med Chem, 2025).

Converted amounts (≈) assume the structure as drawn.

Holding throughout (format): functional
In experiment [1] the test system is Helicobacter pylori. Briefly: Anti-bacterial activity against Helicobacter pylori Clinical isolate F4 measured after 72 hrs incubation by modified broth dilution method. Background: Broth dilution looks for growth in wells or tubes with falling amounts of substance.
For experiment [2], the system named is Helicobacter pylori. Briefly: Anti-bacterial activity against Helicobacter pylori Clinical isolate 23 measured after 72 hrs incubation by modified broth dilution method.
Experiment [3] deals with Helicobacter pylori. Briefly: Bactericidal activity against Helicobacter pylori Clinical isolate 23 measured after 72 hrs of incubation under microaerophilic conditions by modified broth dilution method. The conditions noted are these: read-out: MBC99.9. The method, boiled down: (§1)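 H. pylori (NCTC 11637, F1, 23, F4). Wells with no visible growth in the MIC assay spotted (10 μL) onto Skirrow agar. Plates incubated 72 h at 37 °C, microaerophilic, 100% humidity. MBC = concentration killing 99.9% of the initial inoculum. Triplicate, on at least three different days.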

Experiment [4] relates to Helicobacter pylori. Briefly: Bactericidal against Helicobacter pylori measured after 72 hrs of incubation under microaerophilic conditions by modified broth dilution method. The method in brief: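 Wells with no visible growth in the MIC assay spotted (10 μL) onto Skirrow agar. Plates incubated 72 h at 37 °C, microaerophilic, 100% humidity. Triplicate, on at least three different days.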

Experiment [5] concerns Helicobacter pylori. Briefly: Anti-bacterial activity against Helicobacter pylori measured after 72 hrs incubation by modified broth dilution method.
Experiment [6] concerns Helicobacter pylori. Briefly: Anti-bacterial activity against Helicobacter pylori Clinical isolate F1 measured after 72 hrs incubation by modified broth dilution method.
In experiment [7] the test system is Helicobacter pylori. Briefly: Bactericidal against Helicobacter pylori Clinical isolate F4 measured after 72 hrs of incubation under microaerophilic conditions by modified broth dilution method. The note with it: read-out: MBC99.9. The method, boiled down: as §1
The test system of experiment [8] is Helicobacter pylori. Briefly: Bactericidal activity against Helicobacter pylori NCTC 11637 measured after 72 hrs of incubation under microaerophilic conditions by modified broth dilution method. The note with it: read-out: MBC99.9. The method in brief:
as §1

For experiment [9], the system named is Helicobacter pylori. Briefly: Bactericidal activity against Helicobacter pylori Clinical isolate F1 measured after 72 hrs of incubation under microaerophilic conditions by modified broth dilution method. The conditions noted are these: read-out: MBC99.9. The method, boiled down: as §1
The subject of experiment [10] is Helicobacter pylori. Briefly: Anti-bacterial activity against Helicobacter pylori NCTC 11637 measured after 72 hrs incubation by modified broth dilution method.

As to `COc1ccc(/N=N/c2cc(C(C)C)c(OC(C)=O)cc2C)cc1`, the minimal inhibitory concentration (MIC) was 64 µg/mL (≈ 196 µM) in the experiment with Helicobacter pylori [1], 64 µg/mL (≈ 196 µM) in the experiment on Helicobacter pylori [2], 128 µg/mL (≈ 392 µM) against Helicobacter pylori [6] and 128 µg/mL (≈ 392 µM) against Helicobacter pylori [10]. Besides, the MBC in the experiment on Helicobacter pylori [3] was 64 µg/mL (≈ 196 µM); with Helicobacter pylori [7], 128 µg/mL (≈ 392 µM); with Helicobacter pylori [8] it was 128 µg/mL (≈ 392 µM); in the experiment with Helicobacter pylori [9], 128 µg/mL (≈ 392 µM). The same molecule returned an MBC90 against Helicobacter pylori [4] of 128 µg/mL (≈ 392 µM). In the experiment with Helicobacter pylori [5], this molecule came in with an MIC50 of 64 µg/mL (≈ 196 µM). Further, the MIC90 against Helicobacter pylori [5] came out at 128 µg/mL (≈ 392 µM).

For the molecule `COc1ccc(/N=N/c2cc(C)c(O)cc2C(C)C)cc1`, the MIC amounted to 4 µg/mL (≈ 14.1 µM) against Helicobacter pylori [1], 8 µg/mL (≈ 28.1 µM) against Helicobacter pylori [2], 4 µg/mL (≈ 14.1 µM) against Helicobacter pylori [6] and 8 µg/mL (≈ 28.1 µM) in the experiment on Helicobacter pylori [10]. In addition, the MBC with Helicobacter pylori [3] was determined as 8 µg/mL (≈ 28.1 µM); in the experiment with Helicobacter pylori [7], 4 µg/mL (≈ 14.1 µM); in the experiment on Helicobacter pylori [8], 8 µg/mL (≈ 28.1 µM); in the experiment with Helicobacter pylori [9], 4 µg/mL (≈ 14.1 µM). In addition, in the experiment on Helicobacter pylori [4], the MBC90 came to 8 µg/mL (≈ 28.1 µM). Also, the MIC50 in the experiment with Helicobacter pylori [5] came out at 4 µg/mL (≈ 14.1 µM). Moreover, in the experiment with Helicobacter pylori [5], the MIC90 amounted to 8 µg/mL (≈ 28.1 µM).

On to `COc1cc(C=O)cc(/N=N/c2cccc([N+](=O)[O-])c2)c1O`, for which the MIC in the experiment with Helicobacter pylori [1] was determined as 8 µg/mL (≈ 26.6 µM); in the experiment on Helicobacter pylori [2] it was 8 µg/mL (≈ 26.6 µM); in the experiment with Helicobacter pylori [6] it was 16 µg/mL (≈ 53.1 µM); with Helicobacter pylori [10], 8 µg/mL (≈ 26.6 µM). For the same molecule, the MBC in the experiment on Helicobacter pylori [3] came to 8 µg/mL (≈ 26.6 µM); in the experiment with Helicobacter pylori [7] it was 16 µg/mL (≈ 53.1 µM); with Helicobacter pylori [8], 8 µg/mL (≈ 26.6 µM); in the experiment on Helicobacter pylori [9], 16 µg/mL (≈ 53.1 µM). In addition, the MBC90 against Helicobacter pylori [4] was determined as 16 µg/mL (≈ 53.1 µM). In the experiment with Helicobacter pylori [5], this molecule had an MIC50 of 8 µg/mL (≈ 26.6 µM). The same molecule came in with an MIC90 against Helicobacter pylori [5] of 16 µg/mL (≈ 53.1 µM).

`Cc1cc(/N=N/c2ccc(Br)cc2)c(C(C)C)c(/N=N/c2ccc(Br)cc2)c1O`: the MIC with Helicobacter pylori [1] is greater than 128 µg/mL; with Helicobacter pylori [2] it was greater than 128 µg/mL; with Helicobacter pylori [6], greater than 128 µg/mL; with Helicobacter pylori [10], 128 µg/mL (≈ 248 µM). Besides, the MBC in the experiment on Helicobacter pylori [3] is greater than 128 µg/mL; in the experiment with Helicobacter pylori [7] it was greater than 128 µg/mL; in the experiment with Helicobacter pylori [8] it was 128 µg/mL (≈ 248 µM); with Helicobacter pylori [9], greater than 128 µg/mL. In the experiment with Helicobacter pylori [4], this molecule returned an MBC90 greater than 128 µg/mL. In the experiment on Helicobacter pylori [5], this molecule returned an MIC50 greater than 128 µg/mL. The molecule further returned an MIC90 in the experiment with Helicobacter pylori [5] greater than 128 µg/mL.

In the case of `COc1cc(C=O)cc(/N=N/c2ccc(Br)cc2)c1O`, the MIC is 16 µg/mL (≈ 47.7 µM) in the experiment on Helicobacter pylori [1], 32 µg/mL (≈ 95.5 µM) with Helicobacter pylori [2], 8 µg/mL (≈ 23.9 µM) with Helicobacter pylori [6] and 16 µg/mL (≈ 47.7 µM) in the experiment with Helicobacter pylori [10]. Also, the MBC was determined as 32 µg/mL (≈ 95.5 µM) in the experiment on Helicobacter pylori [3], 16 µg/mL (≈ 47.7 µM) with Helicobacter pylori [7], 16 µg/mL (≈ 47.7 µM) in the experiment on Helicobacter pylori [8] and 8 µg/mL (≈ 23.9 µM) in the experiment on Helicobacter pylori [9]. Besides, the MBC90 with Helicobacter pylori [4] was 32 µg/mL (≈ 95.5 µM). This molecule also displayed an MIC50 in the experiment with Helicobacter pylori [5] of 16 µg/mL (≈ 47.7 µM). Moreover, the MIC90 in the experiment on Helicobacter pylori [5] was 32 µg/mL (≈ 95.5 µM).

Regarding `COc1ccc(/N=N/c2cc(C(C)C)c(O)cc2C)cc1`, the MIC is 2 µg/mL (≈ 7.03 µM) in the experiment on Helicobacter pylori [1], 4 µg/mL (≈ 14.1 µM) against Helicobacter pylori [2], 4 µg/mL (≈ 14.1 µM) with Helicobacter pylori [6] and 4 µg/mL (≈ 14.1 µM) against Helicobacter pylori [10]. Further, the MBC with Helicobacter pylori [3] came out at 4 µg/mL (≈ 14.1 µM); with Helicobacter pylori [7] it was 2 µg/mL (≈ 7.03 µM); with Helicobacter pylori [8], 4 µg/mL (≈ 14.1 µM); in the experiment on Helicobacter pylori [9] it was 4 µg/mL (≈ 14.1 µM). The MBC90 in the experiment on Helicobacter pylori [4] came out at 4 µg/mL (≈ 14.1 µM). Moreover, the MIC50 in the experiment with Helicobacter pylori [5] was 4 µg/mL (≈ 14.1 µM). This molecule yielded an MIC90 in the experiment with Helicobacter pylori [5] of 4 µg/mL (≈ 14.1 µM).

On to `COc1ccc(/N=N/c2cc(C=O)cc(OC)c2O)cc1`, for which the MIC was greater than 128 µg/mL against Helicobacter pylori [1], greater than 128 µg/mL against Helicobacter pylori [2], 64 µg/mL (≈ 224 µM) against Helicobacter pylori [6] and greater than 128 µg/mL with Helicobacter pylori [10]. The MBC in the experiment on Helicobacter pylori [3] was greater than 128 µg/mL; with Helicobacter pylori [7], greater than 128 µg/mL; with Helicobacter pylori [8], greater than 128 µg/mL; in the experiment with Helicobacter pylori [9], 128 µg/mL (≈ 447 µM). Moreover, the MBC90 against Helicobacter pylori [4] was greater than 128 µg/mL. Also, the MIC50 against Helicobacter pylori [5] is greater than 128 µg/mL. This molecule also returned an MIC90 in the experiment on Helicobacter pylori [5] greater than 128 µg/mL.

Take `Cc1cc(/N=N/c2ccccc2Cl)c(C(C)C)cc1O`: the MIC in the experiment with Helicobacter pylori [1] is 2 µg/mL (≈ 6.93 µM); against Helicobacter pylori [2], 4 µg/mL (≈ 13.9 µM); against Helicobacter pylori [6], 4 µg/mL (≈ 13.9 µM); in the experiment with Helicobacter pylori [10], 4 µg/mL (≈ 13.9 µM). Besides, the MBC in the experiment on Helicobacter pylori [3] is 4 µg/mL (≈ 13.9 µM); with Helicobacter pylori [7] it was 2 µg/mL (≈ 6.93 µM); in the experiment on Helicobacter pylori [8], 4 µg/mL (≈ 13.9 µM); with Helicobacter pylori [9] it was 4 µg/mL (≈ 13.9 µM). In the experiment with Helicobacter pylori [4], the MBC90 stood at 4 µg/mL (≈ 13.9 µM). This molecule also displayed an MIC50 against Helicobacter pylori [5] of 4 µg/mL (≈ 13.9 µM). This molecule also registered an MIC90 with Helicobacter pylori [5] of 4 µg/mL (≈ 13.9 µM).

Take `CC[C@H]1OC(=O)[C@H](C)[C@@H](O[C@H]2C[C@@](C)(OC)[C@@H](O)[C@H](C)O2)[C@H](C)[C@@H](O[C@@H]2O[C@H](C)C[C@H](N(C)C)[C@H]2O)[C@](C)(OC)C[C@@H](C)C(=O)[C@H](C)[C@@H](O)[C@]1(C)O` [CLARITHROMYCIN]: the MIC is greater than 256 µg/mL in the experiment with Helicobacter pylori [1], 0.064 µg/mL (≈ 0.0856 µM) in the experiment with Helicobacter pylori [2], 4 µg/mL (≈ 5.35 µM) in the experiment on Helicobacter pylori [6] and 0.064 µg/mL (≈ 0.0856 µM) in the experiment with Helicobacter pylori [10]. Moreover, the MBC worked out at 0.064 µg/mL (≈ 0.0856 µM) in the experiment on Helicobacter pylori [3], 256 µg/mL (≈ 342 µM) with Helicobacter pylori [7], 0.064 µg/mL (≈ 0.0856 µM) in the experiment with Helicobacter pylori [8] and 8 µg/mL (≈ 10.7 µM) in the experiment with Helicobacter pylori [9]. For the same molecule, the MIC50 against Helicobacter pylori [5] stood at 0.064 µg/mL (≈ 0.0856 µM). The molecule also gave an MIC90 against Helicobacter pylori [5] of 256 µg/mL (≈ 342 µM).

The MIC is the lowest concentration found to suppress growth. Broadly, the MIC50 is an inhibitory concentration at the 50% level, which refers to growth in some studies and to a panel of isolates in others. A high value points to weaker potency. Broadly, the MIC90 is the lowest concentration that inhibits either 90% of growth or 90% of the strains tested, depending on the study. Low readings indicate higher susceptibility, high ones lower susceptibility.
